In article PMC9272679 (Computers in Biology and Medicine, 2022):
Marks after values point to notes of the source that are not given here.

Experiments:
A549 = experiment: In vitro antiproliferative assay; assay type: cell-based, human; details: for mean optical densities: 48 h, SRB, 515 nm
How it was run: (§1)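 NCI-sourced cells grown in DMEM with 10% FBS, penicillin 25 U/mL and streptomycin 25 U/mL (37 °C, 5% CO2, 95% humidity). 5000–40,000 viable cells/well attached 24 h, then fresh medium with test compound at 0, 0.1, 1.0, 10 or 100 μM for 48 h. TCA-fixed (10%, 1 h RT), 0.4% SRB stain 60 min, acetic acid wash, Tris-solubilised dye read at 515 nm. GI50 and TGI calculated; triplicates, mean ± SD.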

K-562 = experiment: In vitro antiproliferative assay; assay type: cell-based, human; details: for mean optical densities: 48 h, SRB, 515 nm
How it was run: as §1

MCF7 = experiment: In vitro antiproliferative assay; assay type: cell-based, human; details: for mean optical densities: 48 h, SRB, 515 nm
How it was run: as §1

HOP-62 = experiment: In vitro antiproliferative assay; assay type: cell-based, human; details: for mean optical densities: 48 h, SRB, 515 nm
How it was run: as §1

NCI–H226 = experiment: In vitro antiproliferative assay; assay type: cell-based, human; details: for mean optical densities: 48 h, SRB, 515 nm
How it was run: as §1

NCI–H322 M = experiment: In vitro antiproliferative assay; assay type: cell-based, human; details: 48 h; for mean optical densities: NCI–H322 M, SRB, 515 nm
How it was run: as §1

NCI–H522 = experiment: In vitro antiproliferative assay; assay type: cell-based, human; details: for mean optical densities: 48 h, SRB, 515 nm
How it was run: as §1

A549/ATCC = experiment: In vitro antiproliferative assay; assay type: cell-based, human; details: for mean optical densities: A549/ATCC, 48 h, SRB, 515 nm
How it was run: as §1

[1] = tested on: five cell lines originating from human lungs; experiment: In vitro antiproliferative assay; assay type: cell-based; details: read-out: IC50 range
How it was run: as §1

[2] = In vivo pharmacokinetics in rats; parameters: species or system Male albino Wistar rats; details: male, Wistar, rat, plasma, po, 5 mg/kg
How it was run: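 Rats were given test compound at 5 mg/kg BW orally. Blood was drawn hourly over 24 h (24 samples) into Na2EDTA tubes, and plasma was quantified by UPLC. Cmax, Tmax and AUC0-t were taken from the plasma concentration-time curve. K came from the terminal log-linear slope, and AUC0→∞ was calculated as AUC0-t + Clast/K.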

**Q.** For `CCNc1nc2ccccc2c2c(=O)c3cc(Cl)ccc3sc12` [RXn-02, 10-chloro-6-(ethylamino)-12H-thiochromeno[2,3-c] quinolin-12-one], which mean optical densities (A549; A549, RXn-02 0.1 μM) is on record?
**A.** 1.997

**Q.** And the mean optical densities (A549; A549, RXn-02 1.0 μM)?
**A.** 1.883

**Q.** And the mean optical densities (A549; A549, RXn-02 10 μM)?
**A.** 1.602**

**Q.** And the mean optical densities (A549; A549, RXn-02 100 μM)?
**A.** 1.129**

**Q.** And the IC50 (A549; Homo sapiens, A549, 48 h)?
**A.** 48.1 µM

**Q.** And the IC50 (K-562; Homo sapiens, K562, 48 h)?
**A.** 100 µM

**Q.** And the mean optical densities (K-562; K-562, RXn-02 0.1 μM)?
**A.** 1.771

**Q.** And the mean optical densities (K-562; K-562, RXn-02 1.0 μM)?
**A.** 1.668

**Q.** And the mean optical densities (K-562; K-562, RXn-02 10 μM)?
**A.** 1.242

**Q.** What about the mean optical densities (K-562; K-562, RXn-02 100 μM) of the same compound?
**A.** 1.056*

**Q.** And the IC50 (MCF7; Homo sapiens, MCF7, 48 h)?
**A.** 0.047 µM

**Q.** And the mean optical densities (MCF7; MCF7, RXn-02 0.1 μM)?
**A.** 1.083

**Q.** And the mean optical densities (MCF7; MCF7, RXn-02 1.0 μM)?
**A.** 0.873

**Q.** What about the mean optical densities (MCF7; MCF7, RXn-02 10 μM) of the same compound?
**A.** 0.735***

**Q.** And the mean optical densities (MCF7; MCF7, RXn-02 100 μM)?
**A.** 0.699***

**Q.** And the mean optical densities (HOP-62; HOP-62, RXn-02 0.1 μM)?
**A.** 1.859

**Q.** And the mean optical densities (HOP-62; HOP-62, RXn-02 1.0 μM)?
**A.** 1.761

**Q.** What about the mean optical densities (HOP-62; HOP-62, RXn-02 10 μM) of the same compound?
**A.** 1.463*

**Q.** And the mean optical densities (HOP-62; HOP-62, RXn-02 100 μM)?
**A.** 0.319***

**Q.** And the IC50 (HOP-62; Homo sapiens, HOP-62, 48 h)?
**A.** 13.3 µM

**Q.** What about the IC50 (NCI–H226; Homo sapiens, NCI-H226, 48 h) of the same compound?
**A.** 33.2 µM

**Q.** What about the mean optical densities (NCI–H226; NCI–H226, RXn-02 0.1 μM) of the same compound?
**A.** 2.389

**Q.** And the mean optical densities (NCI–H226; NCI–H226, RXn-02 1.0 μM)?
**A.** 2.367

**Q.** And the mean optical densities (NCI–H226; NCI–H226, RXn-02 10 μM)?
**A.** 2.142*

**Q.** And the mean optical densities (NCI–H226; NCI–H226, RXn-02 100 μM)?
**A.** 1.704**

**Q.** And the IC50 (NCI–H322 M; Homo sapiens, NCI-H322M)?
**A.** 69.5 µM

**Q.** And the mean optical densities (NCI–H322 M; RXn-02 0.1 μM)?
**A.** 1.491

**Q.** What about the mean optical densities (NCI–H322 M; RXn-02 1.0 μM) of the same compound?
**A.** 1.386

**Q.** What about the mean optical densities (NCI–H322 M; RXn-02 10 μM) of the same compound?
**A.** 1.209*

**Q.** What about the mean optical densities (NCI–H322 M; RXn-02 100 μM) of the same compound?
**A.** 1.020*

**Q.** What about the IC50 (NCI–H522; Homo sapiens, NCI-H522, 48 h) of the same compound?
**A.** 24.8 µM

**Q.** And the mean optical densities (NCI–H522; NCI–H522, RXn-02 0.1 μM)?
**A.** 2.405

**Q.** What about the mean optical densities (NCI–H522; NCI–H522, RXn-02 1.0 μM) of the same compound?
**A.** 2.362

**Q.** What about the mean optical densities (NCI–H522; NCI–H522, RXn-02 10 μM) of the same compound?
**A.** 2.110*

**Q.** What about the mean optical densities (NCI–H522; NCI–H522, RXn-02 100 μM) of the same compound?
**A.** 1.395**

**Q.** And the mean optical densities (A549/ATCC; RXn-02 0.1 μM)?
**A.** 1.997

**Q.** And the mean optical densities (A549/ATCC; RXn-02 1.0 μM)?
**A.** 1.883

**Q.** And the mean optical densities (A549/ATCC; RXn-02 10 μM)?
**A.** 1.602**

**Q.** And the mean optical densities (A549/ATCC; RXn-02 100 μM)?
**A.** 1.129**

**Q.** What about the IC50 (A549/ATCC; Homo sapiens, A549, 48 h) of the same compound?
**A.** 48.1 µM

**Q.** What about the IC50 [1] of the same compound?
**A.** 33.2 to 69.5 µM

**Q.** What about the AUC(0-t) [2] of the same compound?
**A.** 18.9 µg·h/mL

**Q.** And the Cmax [2]?
**A.** 1.76 µg/mL
